# Source: PMC2939154 (Nature, 2010)
# Entries after “also recorded” stand apart in the source; their conditions may differ. Ends that are not written are not given here.
# T1: NRMT (Homo sapiens, UniProt Q9BV86)
# T1 sequence (Q9BV86 1-223): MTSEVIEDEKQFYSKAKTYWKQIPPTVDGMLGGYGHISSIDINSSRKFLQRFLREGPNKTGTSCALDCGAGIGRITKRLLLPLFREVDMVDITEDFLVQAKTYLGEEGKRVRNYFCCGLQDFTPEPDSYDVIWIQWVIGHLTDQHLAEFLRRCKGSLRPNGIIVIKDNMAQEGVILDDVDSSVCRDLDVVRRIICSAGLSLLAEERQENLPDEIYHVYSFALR
# Tests used:
# NRMT [1] = biological target: T1, NRMT; assay: isothermal titration calorimetry; format: binding; conditions: ITC, 25OC, methyltransferase buffer pH 8.0
# Outline: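 Isothermal titration calorimetry of NRMT binding to peptide ligands: the wild-type RCC1 N-terminal peptide and a mutant peptide with Gln in place of Lys4. This tests whether Lys4 is needed for substrate binding. The readout is binding affinity.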
# [2] = biological target: N-terminal RCC1 methyltransferase (NRMT) (not stated (human or mouse cDNA cloned)) (UniProt Q9BV86); assay: ITC
# [3] = test system: N-terminally methylated proteins; conditions: mouse spleen and cardiac lysates, anti-me3-SPK immunoprecipitation
# NRMT [4] = biological target: T1, NRMT; assay: in vitro methylation assay of protein substrates by NRMT, immunoblot; format: biochemical; conditions: 50mM Tris, 50mM K Acetate, pH 8.0, 100 µM SAM, 1 h at 30°C
# [5] = test system: RCC1 methylation in 293LT cells; assay: NRMT lentiviral knockdown and rescue in 293LT cells, immunoblot; format: cell-based; conditions: murine NRMT, not targeted by human shRNA
# SPK-RCC1 = format: biochemical, human; conditions: in vitro methylation of SPK-RCC1
molecule,measurement,setting,value
H-SPKRIAKRRSPP,ΔH (exothermic binding),NRMT [1],-9.8 kcal/mol
wild-type 12-residue RCC1 N-terminal peptide,Kd,[2],70 µM
same,dH,[2],-9.8 kcal/mol
myosin light chain 3: mouse protein identified in anti-me3-SPK immunoprecipitates,N-terminal methylation identified by MS,[3],N-terminally methylated
"RCC1-His6: recombinant RCC1 with C-terminal His6 tag (protein, left off: His6, C-terminal, state not stated) MSPKRIAKRRSPPADAIPKSKKVKVSHRSHSTEPGLVLTLGQGDVGQLGLGENVMERKKPALVSIPEDVVQAEAGGMHTVCLSKSGQVYSFGCNDEGALGRDTSVEGSEMVPGKVELQEKVVQVSAGDSHTAALTDDGRVFLWGSFRDNNGVIGLLEPMKKSMVPVQVQLDVPVVKVASGNDHLVMLTADGDLYTLGCGEQGQLGRVPELFANRGGRQGLERLLVPKCVMLKSRGSRGHVRFQDAFCGAYFTFAISHEGHVYGFGLSNYHQLGTPGTESCFIPQNLTSFKNSTKSWVGFSGGQHHTVCMDSEGKAYSLGRAEYGRLGLGEGAEEKSIPTLISRLPAVSSVACGASVGYAVTKDGRVFAWGMGTNYQLGTGQDEDAWSPVEMMGKQLENRVVLSVSSGGQHTVLLVKDKEQS",in vitro methylation (enzyme FLAG-NRMT or His6-NRMT; substrate protein),NRMT [4],di-and trimethylates
"kelch-like protein 31: mouse protein identified in anti-me3-SPK immunoprecipitates (protein, UniProt Q8BWA5 2-634, looked up) Kelch-like protein 31: APKKKTIKKNKAEINEMTIIVEDSPLSKLNALNGLLEGSNSLSCVSSELTDTSYGPNLLEGLSKMRQESFLCDLVIGTKTKSFDVHKSVMASCSEYFYNILKNDPSTKRVDLNDIAPLGLATVIAYAYTGKLTLSLYTIGSIISAAVYLQIHTLVKMCSDFLIREISVENCMYVVNIAETYSLKNAKATAQKFIRDNFIEFAESEQFMKLTFEQINELLVDDDLQLPSELVAFQIAMKWLEFDQKRVKHAADLLSNIRFGTISAQDLVNYVQTVPRMMQDADCHKLLVDAMNYHLLPYHQNTLQSRRTRIRGGCRVLITVGGRPGLTEKSLSRDILYRDPENGWSKLTEMPAKSFNQCVAVMDGFLYVAGGEDQNDARNQAKHAVSNFCRYDPRFNTWIHLGSMNQKRTHFSLSVFNGLLYAVGGRNSEGSLASLECYVPSTNQWQPKAPLEVARCCHASAVADGRVIVTGGYIGSAYSRSVCAYDPALDAWQELPQLSTPRGWHCAVALGDRLYVMGGSQLGPRGERVDVLTVESFSPAARQWSFVAPLPVGVSTAGVSALHGRAYLLGGWNEGDKKYKKCIQCFNPELNEWTEDDELPEATVGVSCCTLAMPNSVSRESRASSVSSVPVSI",N-terminal methylation identified by MS,[3],N-terminally methylated
"RB: tumor suppressor protein RB; endogenous, or N-terminus fused to GFP (Fig. 3g) (protein, UniProt P06400 2-928, looked up) Retinoblastoma-associated …: PPKTPRKTAATAAAAAAEPPAPPPPPPPEEDPEQDSGPEDLPLVRLEFEETEEPDFTALCQKLKIPDHVRERAWLTWEKVSSVDGVLGGYIQKKKELWGICIFIAAVDLDEMSFTFTELQKNIEISVHKFFNLLKEIDTSTKVDNAMSRLLKKYDVLFALFSKLERTCELIYLTQPSSSISTEINSALVLKVSWITFLLAKGEVLQMEDDLVISFQLMLCVLDYFIKLSPPMLLKEPYKTAVIPINGSPRTPRRGQNRSARIAKQLENDTRIIEVLCKEHECNIDEVKNVYFKNFIPFMNSLGLVTSNGLPEVENLSKRYEEIYLKNKDLDARLFLDHDKTLQTDSIDSFETQRTPRKSNLDEEVNVIPPHTPVRTVMNTIQQLMMILNSASDQPSENLISYFNNCTVNPKESILKRVKDIGYIFKEKFAKAVGQGCVEIGSQRYKLGVRLYYRVMESMLKSEEERLSIQNFSKLLNDNIFHMSLLACALEVVMATYSRSTSQNLDSGTDLSFPWILNVLNLKAFDFYKVIESFIKAEGNLTREMIKHLERCEHRIMESLAWLSDSPLFDLIKQSKDREGPTDHLESACPLNLPLQNNHTAADMYLSPVRSPKKKGSTTRVNSTANAETQATSAFQTQKPLKSTSLSLFYKKVYRLAYLRLNTLCERLLSEHPELEHIIWTLFQHTLQNEYELMRDRHLDQIMMCSMYGICKVKNIDLKFKIIVTAYKDLPHAVQETFKRVLIKEEEYDSIIVFYNSVFMQRLKTNILQYASTRPPTLSPIPHIPRSPYKFPSSPLRIPGGNIYISPLKSPYKISEGLPTPTKMTPRSRILVSIGESFGTSEKFQKINQMVCNSDRVLKRSAEGSNPPKPLKKLRFDIEGSDEADGSKHLPGESKFQQKLAEMTSTRTRMQKQKMNDSMDTSNKEEK",in vitro methylation (enzyme FLAG-NRMT or His6-NRMT; substrate protein),NRMT [4],can methylate in vitro; also recorded: able to methylate
"murine NRMT-FLAG: murine NRMT-FLAG, not targeted by the human shRNA (protein, UniProt Q8R2U4 1-223, looked up, FLAG tag) N-terminal Xaa-Pro-Lys …: MTSEVIEDEKQFYSKAKTYWKQIPPTVDGMLGGYGHISNIDLNSSRKFLQRFLREGPNKTGTSCALDCGAGIGRITKRLLLPLFRVVDMVDVTEDFLAKAKTYLGEEGKRVRNYFCCGLQDFSPEPGSYDVIWIQWVIGHLTDQHLAEFLRRCKRGLRPNGIIVIKDNMAQEGVILDDVDSSVCRDLEVVRRIIRTAGLSLLAEERQENLPDEIYHVYSFALR","RCC1 methylation levels, rescue in NRMT knockdown cells",[5],rescues RCC1 methylation levels; also recorded: RCC1 methylation was rescued
"FLAG-NRMT: N-terminally FLAG-tagged NRMT (protein, UniProt Q9BV86 1-223, looked up, N-terminal FLAG tag) N-terminal Xaa-Pro-Lys …: MTSEVIEDEKQFYSKAKTYWKQIPPTVDGMLGGYGHISSIDINSSRKFLQRFLREGPNKTGTSCALDCGAGIGRITKRLLLPLFREVDMVDITEDFLVQAKTYLGEEGKRVRNYFCCGLQDFTPEPDSYDVIWIQWVIGHLTDQHLAEFLRRCKGSLRPNGIIVIKDNMAQEGVILDDVDSSVCRDLDVVRRIICSAGLSLLAEERQENLPDEIYHVYSFALR",in vitro methylation (enzyme FLAG-NRMT or His6-NRMT; substrate protein),NRMT [4],methylates RCC1-His6
"myosin light chain 2: mouse protein identified in anti-me3-SPK immunoprecipitates (protein, UniProt P51667 2-166, looked up) Myosin regulatory light chain …: APKKAKKRIEGGSSNVFSMFEQTQIQEFKEAFTIMDQNRDGFIDKNDLRDTFAALGRVNVKNEEIDEMIKEAPGPINFTVFLTMFGEKLKGADPEETILNAFKVFDPEGKGSLKADYVREMLTTQAERFSKEEIDQMFAAFPPDVTGNLDYKNLVHIITHGEEKD",N-terminal methylation identified by MS,[3],N-terminally methylated
NRMT(Lys169): NRMT mutant at Asn169 (protein) TSEVIEDEKQFYSKAKTYWKQIPPTVDGMLGGYGHISSIDINSSRKFLQRFLREGPNKTGTSCALDCGAGIGRITKRLLLPLFREVDMVDITEDFLVQAKTYLGEEGKRVRNYFCCGLQDFTPEPDSYDVIWIQWVIGHLTDQHLAEFLRRCKGSLRPNGIIVIKDKMAQEGVILDDVDSSVCRDLDVVRRIICSAGLSLLAEERQENLPDEIYHVYSFALR,methylation activity of NRMT mutant,SPK-RCC1,no activity
"RCC1: regulator of chromosome condensation 1, Ran guanine nucleotide-exchange factor (protein, UniProt P18754 2-421, looked up) Regulator of chromosome …: SPKRIAKRRSPPADAIPKSKKVKVSHRSHSTEPGLVLTLGQGDVGQLGLGENVMERKKPALVSIPEDVVQAEAGGMHTVCLSKSGQVYSFGCNDEGALGRDTSVEGSEMVPGKVELQEKVVQVSAGDSHTAALTDDGRVFLWGSFRDNNGVIGLLEPMKKSMVPVQVQLDVPVVKVASGNDHLVMLTADGDLYTLGCGEQGQLGRVPELFANRGGRQGLERLLVPKCVMLKSRGSRGHVRFQDAFCGAYFTFAISHEGHVYGFGLSNYHQLGTPGTESCFIPQNLTSFKNSTKSWVGFSGGQHHTVCMDSEGKAYSLGRAEYGRLGLGEGAEEKSIPTLISRLPAVSSVACGASVGYAVTKDGRVFAWGMGTNYQLGTGQDEDAWSPVEMMGKQLENRVVLSVSSGGQHTVLLVKDKEQS",N-terminal methylation identified by MS,[3],N-terminally methylated
"PPK-RCC1-His6: RCC1 possessing a Pro2 residue, His6 tagged (protein, UniProt P18754 2-421, looked up, variant S2P, His6 tag) Regulator of chromosome …: PPKRIAKRRSPPADAIPKSKKVKVSHRSHSTEPGLVLTLGQGDVGQLGLGENVMERKKPALVSIPEDVVQAEAGGMHTVCLSKSGQVYSFGCNDEGALGRDTSVEGSEMVPGKVELQEKVVQVSAGDSHTAALTDDGRVFLWGSFRDNNGVIGLLEPMKKSMVPVQVQLDVPVVKVASGNDHLVMLTADGDLYTLGCGEQGQLGRVPELFANRGGRQGLERLLVPKCVMLKSRGSRGHVRFQDAFCGAYFTFAISHEGHVYGFGLSNYHQLGTPGTESCFIPQNLTSFKNSTKSWVGFSGGQHHTVCMDSEGKAYSLGRAEYGRLGLGEGAEEKSIPTLISRLPAVSSVACGASVGYAVTKDGRVFAWGMGTNYQLGTGQDEDAWSPVEMMGKQLENRVVLSVSSGGQHTVLLVKDKEQS",in vitro methylation (enzyme FLAG-NRMT or His6-NRMT; substrate protein),NRMT [4],dimethylates
